From ChEMBL document CHEMBL3085721, “Nonhydrolyzable ATP analogues as selective inhibitors of human NPP1: a combined computational/experimental study” (J Med Chem, 2013)
Calls of active or inactive are those of the source. No cut-off for these calls is given here.

Legend:
[1] = biological target: T1, Ectonucleoside triphosphate diphosphohydrolase 1 (Homo sapiens) (UniProt P49961); test: Inhibition of human NTPDase1 assessed as amount of inorganic phosphate released using ATP as the substrate preincubated at 100 uM for 3 mins before substrate addition after 15 mins by malachite green reagent method
T1 sequence (whole entry): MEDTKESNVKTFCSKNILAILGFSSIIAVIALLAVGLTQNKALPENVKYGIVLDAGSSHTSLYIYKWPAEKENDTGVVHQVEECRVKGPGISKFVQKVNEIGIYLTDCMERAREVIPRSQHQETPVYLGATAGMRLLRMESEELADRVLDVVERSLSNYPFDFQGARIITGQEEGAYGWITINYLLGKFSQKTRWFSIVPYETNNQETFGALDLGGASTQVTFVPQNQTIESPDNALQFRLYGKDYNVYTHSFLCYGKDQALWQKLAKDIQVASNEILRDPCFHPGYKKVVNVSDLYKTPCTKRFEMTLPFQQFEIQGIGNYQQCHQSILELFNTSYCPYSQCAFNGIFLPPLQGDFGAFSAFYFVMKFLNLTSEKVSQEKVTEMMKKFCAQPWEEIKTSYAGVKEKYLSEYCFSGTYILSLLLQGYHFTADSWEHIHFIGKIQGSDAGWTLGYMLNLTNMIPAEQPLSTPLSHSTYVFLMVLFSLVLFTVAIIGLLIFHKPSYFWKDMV
How it was run: (§1)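 Crude extracts of COS-7 cells transiently transfected with human NTPDase1, -2, -3 or -8, preincubated 3 min at 37 °C in Tris-Ringer medium pH 7.4 with analogue (final 100 μM). Started with 100 μM ATP, stopped after 15 min with malachite green; released Pi read at 630 nm. ATP alone set as 100%. Mean ± SD of 3−6 experiments in triplicate.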

[2] = biological target: T2, Ectonucleotide pyrophosphatase/phosphodiesterase family member 1 (Homo sapiens, UniProt P22413); test: Mixed type inhibition of human NPP1 expressed in COS7 cells assessed as production of p-nitrophenol using pnp-TMP as the substrate preincubated for 3 mins before substrate addition measured after 15 mins by Dixon/Cornish Bowden method; assay type: cell-based, COS-7; conditions: read-out: Ki(app)
T2 sequence (P22413 whole entry): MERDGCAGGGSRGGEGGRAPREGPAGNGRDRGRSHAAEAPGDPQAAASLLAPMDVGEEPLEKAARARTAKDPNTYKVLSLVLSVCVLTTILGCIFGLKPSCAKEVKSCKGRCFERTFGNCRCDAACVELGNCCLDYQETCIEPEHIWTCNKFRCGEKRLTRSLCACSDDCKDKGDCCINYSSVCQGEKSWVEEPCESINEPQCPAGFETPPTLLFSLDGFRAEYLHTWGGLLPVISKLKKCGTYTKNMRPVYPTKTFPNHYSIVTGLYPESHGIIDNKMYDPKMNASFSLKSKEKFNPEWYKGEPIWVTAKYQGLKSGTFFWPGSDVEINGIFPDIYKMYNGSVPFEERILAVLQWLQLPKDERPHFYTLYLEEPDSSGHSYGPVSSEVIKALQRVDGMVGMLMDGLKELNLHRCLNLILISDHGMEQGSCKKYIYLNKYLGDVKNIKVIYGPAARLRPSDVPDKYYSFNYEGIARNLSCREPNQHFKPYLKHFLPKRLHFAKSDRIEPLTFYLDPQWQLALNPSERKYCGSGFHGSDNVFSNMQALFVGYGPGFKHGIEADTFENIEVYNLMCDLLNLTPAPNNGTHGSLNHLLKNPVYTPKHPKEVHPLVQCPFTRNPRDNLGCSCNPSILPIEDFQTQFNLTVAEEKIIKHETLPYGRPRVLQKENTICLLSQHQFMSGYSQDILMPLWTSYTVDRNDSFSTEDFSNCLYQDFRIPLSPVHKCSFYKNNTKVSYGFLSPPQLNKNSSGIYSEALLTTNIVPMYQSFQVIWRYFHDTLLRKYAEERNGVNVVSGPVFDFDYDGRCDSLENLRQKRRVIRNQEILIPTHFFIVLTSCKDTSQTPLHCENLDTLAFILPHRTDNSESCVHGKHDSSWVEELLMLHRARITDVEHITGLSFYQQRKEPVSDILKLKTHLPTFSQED
How it was run: (§2)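 Crude protein extract from COS-7 cells transiently transfected with human NPP1 (sonicated, debris cleared at 300g), preincubated 3 min at 37 °C with inhibitor (0, 25, 50, 100 μM) in 1 mM CaCl2, 140 mM NaCl, 5 mM KCl, 50 mM Tris pH 8.5. pnp-TMP (25, 50, 100 μM) added; p-nitrophenol read at 410 nm after 15 min. Ki,app and inhibition type from Dixon and Cornish-Bowden plots, three independent experiments.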

[3] = biological target: T3, Ectonucleoside triphosphate diphosphohydrolase 8 (Homo sapiens) (UniProt Q5MY95); test: Inhibition of human NTPDase8 assessed as amount of inorganic phosphate released using ATP as the substrate preincubated at 100 uM for 3 mins before substrate addition after 15 mins by malachite green reagent method; how it was run: as §1
T3 sequence (whole entry): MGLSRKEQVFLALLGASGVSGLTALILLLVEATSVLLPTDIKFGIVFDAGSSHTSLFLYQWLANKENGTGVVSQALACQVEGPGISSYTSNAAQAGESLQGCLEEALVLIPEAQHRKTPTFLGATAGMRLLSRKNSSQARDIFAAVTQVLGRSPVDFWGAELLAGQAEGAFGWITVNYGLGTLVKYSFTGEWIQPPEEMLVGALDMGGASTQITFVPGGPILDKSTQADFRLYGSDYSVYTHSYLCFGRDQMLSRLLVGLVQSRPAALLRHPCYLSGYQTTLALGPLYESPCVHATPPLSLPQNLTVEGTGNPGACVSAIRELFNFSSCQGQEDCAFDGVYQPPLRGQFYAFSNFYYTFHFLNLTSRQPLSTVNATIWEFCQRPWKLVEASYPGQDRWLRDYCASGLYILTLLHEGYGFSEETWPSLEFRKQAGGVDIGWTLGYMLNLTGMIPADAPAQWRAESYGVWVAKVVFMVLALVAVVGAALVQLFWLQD

[4] = biological target: T4, Ectonucleoside triphosphate diphosphohydrolase 3 (Homo sapiens) (UniProt O75355); test: Inhibition of human NTPDase3 assessed as amount of inorganic phosphate released using ATP as the substrate preincubated at 100 uM for 3 mins before substrate addition after 15 mins by malachite green reagent method; how it was run: as §1
T4 sequence (whole entry): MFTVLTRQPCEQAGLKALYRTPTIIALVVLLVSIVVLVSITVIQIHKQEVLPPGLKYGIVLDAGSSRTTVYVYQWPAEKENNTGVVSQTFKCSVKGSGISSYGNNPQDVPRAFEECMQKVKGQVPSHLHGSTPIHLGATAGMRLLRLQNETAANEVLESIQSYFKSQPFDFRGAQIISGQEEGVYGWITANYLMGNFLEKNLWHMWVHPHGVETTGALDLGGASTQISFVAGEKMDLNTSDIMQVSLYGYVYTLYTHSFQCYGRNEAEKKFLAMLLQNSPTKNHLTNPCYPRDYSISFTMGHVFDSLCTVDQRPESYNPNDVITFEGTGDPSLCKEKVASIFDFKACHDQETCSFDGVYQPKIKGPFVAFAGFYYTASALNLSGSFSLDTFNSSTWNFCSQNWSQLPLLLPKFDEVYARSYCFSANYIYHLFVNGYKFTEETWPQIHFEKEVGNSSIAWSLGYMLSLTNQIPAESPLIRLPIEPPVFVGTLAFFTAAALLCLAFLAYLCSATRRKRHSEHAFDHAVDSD

[5] = biological target: T5, Ectonucleotide pyrophosphatase/phosphodiesterase family member 1 (Homo sapiens) (UniProt P22413); test: Inhibition of human NPP1 expressed in COS7 cells assessed as production of p-nitrophenol using pnp-TMP as the substrate preincubated at 100 uM for 3 mins before substrate addition measured after 15 mins […]; assay type: cell-based; conditions: COS-7
T5 sequence (whole entry): T2 sequence (P22413 whole entry)
How it was run: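 Crude extracts of COS-7 cells transiently transfected with human NPP1 or NPP3, preincubated 3 min at 37 °C in 1 mM CaCl2, 140 mM NaCl, 5 mM KCl, 50 mM Tris pH 8.5 with analogue at 100 μM. Reaction started with 100 μM pnp-TMP; p-nitrophenol at 410 nm after 15 min. Activity without analogue set as 100%. Mean ± SD of 3−6 experiments in triplicate.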

[6] = biological target: T5, Ectonucleotide pyrophosphatase/phosphodiesterase family member 1 (Homo sapiens); test: Competitive inhibition of human NPP1 expressed in COS7 cells assessed as production of p-nitrophenol using pnp-TMP as the substrate preincubated at 25 to 100 uM for 3 mins before substrate addition measured after 15 mins by Dixon/Cornish Bowden method; assay type: cell-based; conditions: COS-7; how it was run: as §2

inhibition [1]: 50%
Ki [2]: 18 µM
inhibition [3]: 30%
inhibition [4]: 50%
inhibition [5]: 90%
inhibition [6]: Active
SMILES: B[P@@](=O)(OC[C@H]1O[C@@H](n2cnc3c(N)ncnc32)[C@H](O)[C@@H]1O)OP(=O)(O)C(Cl)(Cl)P(=O)(O)O
